An excerpt weighted towards active compounds, which were near 3.1% of everything screened.
MEKK3 PB1 HTS = raises or lowers MEK5 binding to the human MEKK3 PB1 domain; Q99759; bead-based flow cytometry, Alexa488-MEK5 binding to MEKK3; actives lie on both sides; 0 = blocked by unlabeled MEK5, 100 = vehicle; binding response (% of control), % at 10 µM; hit rate 1.4% among 290,000;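 active means binding response more than 3 SD above or below the average of its plate-row segment, actives on both sides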;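 further: Alexa488 bead fluorescence after subtracting the streptavidin-only scavenger bead signal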
MEKK2mut PB1 HTS = signal of MEK5 binding to mutant human MEKK2 PB1 domain | percent response, % at 10 µM | bead flow cytometry, Alexa488-MEK5 binding to MEKK2 mutant | hit rate 0.35% among 290,000; in the data active means percent response above about 24%, passing the limit was not always enough
UBC13 inh = inhibitors of human UBC13 polyubiquitin chain formation. TR-FRET. inhibition, % at 20 µM. hit rate 0.47% among 330,000. AID 485273; in the data active means inhibition above about 45%, passing the limit was not always enough
Target sequence (P61088 whole entry, looked up): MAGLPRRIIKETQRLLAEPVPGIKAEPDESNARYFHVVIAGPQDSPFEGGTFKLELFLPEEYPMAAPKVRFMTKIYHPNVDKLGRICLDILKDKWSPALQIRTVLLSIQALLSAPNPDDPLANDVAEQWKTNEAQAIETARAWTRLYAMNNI
MEKK2wt PB1 HTS = raises or lowers MEK5 binding to wildtype human MEKK2 PB1 domain; bead flow cytometry, Alexa488-MEK5 binding to MEKK2 WT; actives lie on both sides; Q9Y2U5; binding response (% of control), % at 10 µM; hit rate 1.1% among 290,000; in the data active means binding response below about 67% or above about 130%
Apaf-1 inh = inhibitors of human Apaf-1 apoptosome; inhibition, % at 20 µM; hit rate 0.71% among 330,000; AID 489030; reconstituted apoptosome caspase-3 activity, DEVD-Rh110 fluorescence; O14727; active means inhibition of at least 40% at 20 µM;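 further: plate controls were DMSO wells for no effect and DEVD-CHO caspase inhibitor wells for full effect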
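detection = Rh110 fluorescence intensity | test system = biochemical Apaf-1 apoptosome reconstitution | also added = cytochrome c and DEVD-Rh110 substrate | schedule = 30 min plus 50 min, RT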
PREPL inhibitor = inhibits the human prolyl oligopeptidase-like enzyme; Q4J6C6; recombinant PREPL, fluorescence polarization activity-based probe; inhibition, % at 5.96 µM; hit rate 0.68% among 320,000; in the data active means inhibition above about 43%;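 further: 0% = enzyme with DMSO and 100% = wells lacking enzyme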
MEKK2wt confirm = raises or lowers MEK5 binding to wildtype human MEKK2, retest | hit rate 2.4% among 5,900 | bead flow cytometry, Alexa488-MEK5 binding to MEKK2 WT; actives lie on both sides | shares compounds with MEKK3 PB1 HTS | binding response (% of control), % at 10 µM | AID 1892; in the data active means binding response below about 16% or above about 210%; inactive means in between
MEKK2mut confirm = signal of MEK5 binding to mutant human MEKK2, retest; shares compounds with MEKK3 PB1 HTS; hit rate 2% among 5,900; AID 1893; bead flow cytometry, Alexa488-MEK5 binding to MEKK2 mutant; percent response, % at 10 µM; in the data active means percent response mostly above about 71%, no sharp cut-off; inactive means mostly below about 38%;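 further: higher means compound restores mutant binding toward wildtype level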
MEKK3-MEK5 inh = confirmation of inhibitors of MEK5 binding to human MEKK3. shares compounds with MEKK3 PB1 HTS. bead flow cytometry, Alexa488-MEK5 binding to MEKK3; hits give low values. binding response (% of control), % at 10 µM. hit rate 1.8% among 5,900. AID 1894;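 active means binding response below 72% of control, or above a set upper limit, though filed actives all read lower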;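 further: 100% = DMSO only wells and 0% = binding blocked by excess unlabeled MEK5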
* hit, by the source's call; . = not tested or not shown; [ ] = another dose, or the depositor's remark.

SMILES	MEKK3 PB1 HTS	MEKK2mut PB1 HTS	UBC13 inh	MEKK2wt PB1 HTS	Apaf-1 inh	PREPL inhibitor	MEKK2wt confirm	MEKK2mut confirm	MEKK3-MEK5 inh
O=C(COc1ccccc1Cl)NCCNC(=O)c1ccco1	97	-6	-2	100	-2	-4	.	.	.
Fc1cccc(Nc2nc(Cl)nc(Cl)n2)c1	3.0*[inhibitor]	-22	5	3.0*[inhibitor]	-9	-2	104	5	103
NS(=O)(=O)c1ccc(CCNC(=O)COC(=O)CN2C(=O)C3CCCCC3C2=O)cc1 (centres undefined)	94	-7	-2	89	-7	1	.	.	.
NC1=NN=C(c2ccc3c(c2)OCCO3)CS1	1.0*[inhibitor]	-84	-3	1.0*[inhibitor]	-11	-7	94	-8	96
COCCN(C(=O)c1ccccc1OC1CCN(S(C)(=O)=O)CC1)C(C)C	98	1	-6	99	-4	14	.	.	.
CC1CC(=O)Nc2ccccc2N1C(=O)CN1CCN(c2ccccc2)CC1 (centres undefined)	94	-4	-10	-5.0*[inhibitor]	13	-4	99	-5	99
CSc1ncccc1C(=O)OCC(=O)Nc1ccc(N2CCOCC2)cc1	.	.	-8	.	15	27	.	.	.
Cc1c(NC(=O)/C(=C\c2ccccc2)NC(=O)c2ccccc2)c(=O)n(-c2ccccc2)n1C	130*	8	4	125	3	4	102	0	101
CN(C(=O)COc1ccc(-c2nnco2)cc1)C1CCS(=O)(=O)C1 (centres undefined)	.	.	-8	.	8	23	.	.	.
O=C(CNS(=O)(=O)c1ccc(Cl)cc1)NC1CCCCC1	.	.	1	.	-1	2	.	.	.
CCOc1ccc(-c2noc(=O)[nH]2)cc1	23*[inhibitor]	-33	10	39*[inhibitor]	-9	10	107	3	103
CN(C)C(=O)NCc1ccc(S(N)(=O)=O)cc1	39*[inhibitor]	-8	0	50	-25	2	100	1	102
CSCC[C@H](NS(=O)(=O)c1ccc(C)cc1)C(=O)N1CCC(C(=O)N[C@@H](Cc2ccc(O)cc2)C(=O)O)CC1	99	-1	-4	102	-10	3	.	.	.
Cc1nc2cc(NC(=O)COc3ccc(C#N)cc3)ccc2n1-c1ccccc1	2.0*[inhibitor]	-16	11	2.0*[inhibitor]	14	-1	98	-3	101
CN(C(=O)CSc1nnc(-c2ccccc2)c(-c2ccccc2)n1)C1CCS(=O)(=O)C1 (centres undefined)	137*	1	0	112	-12	-4	103	1	101
O=C(O)C(Cc1ccccc1)N=C(NS(=O)(=O)c1ccccc1)c1ccccc1 (centres undefined)	.	.	-13	.	-4	5	.	.	.
COCCN(C(=O)CSc1nncn1-c1ccccc1)c1c(N)n(Cc2ccccc2)c(=O)[nH]c1=O	101	-1	-8	99	8	8	.	.	.
CC(C)c1ccc(NC(=O)[C@@H]2CCC(=O)N2C2OC(=O)c3ccccc32)cc1 (some centres undefined)	100	2	2	99	4	9	.	.	.
CCCP(=O)(CCC)CCP(=O)(c1ccccc1)c1ccccc1	63*[inhibitor]	0	10	96	-3	-5	97	-4	94
Cc1cccc(C)c1Nc1ncnc(N)c1[N+](=O)[O-]	117	51*	-2	119	-4	0	107	11	104
CC1Sc2ccc(S(=O)(=O)N3CCC(C(=O)NCc4ccccc4)CC3)cc2NC1=O (centres undefined)	101	4	-2	102	2	-3	.	.	.
O=C(NNC1=NCCN1Cc1ccccc1)c1cccc(C(F)(F)F)c1	128*	25	8	128	-6	1	99	-2	96
NS(=O)(=O)c1ccc(CCNS(=O)(=O)c2ccc(Cl)s2)cc1	.	.	17	.	-9	0	.	.	.
COC(=O)C(NC(=O)c1ccccc1)(Nc1cc(C)cc(C)n1)C(F)(F)F (centres undefined)	126*	6	2	92	5	15	104	1	101
COc1cc(/C=N/NC(=O)C(=O)NCC2CCCO2)ccc1O (centres undefined)	162*	3	-11	117	-9	10	103	0	103
SMILES	MEKK3 PB1 HTS	MEKK2mut PB1 HTS	UBC13 inh	MEKK2wt PB1 HTS	Apaf-1 inh	PREPL inhibitor	MEKK2wt confirm	MEKK2mut confirm	MEKK3-MEK5 inh
Fc1ccc(CSc2ncnc3scc(-c4ccccc4)c23)cc1	108	52*	0	103	10	-8	96	-4	101
Cc1ccc(-c2nn(-c3ccccc3)cc2CNCc2ccccc2)cc1	111	36	26	193*	18	-40	173	34	104
CCC(CC)NC(=O)c1cc(S(=O)(=O)N2CCCCC2)ccc1N1CCOCC1	.	.	0	.	13	1	.	.	.
Brc1ccccc1/C=N/Nc1ccc2ccccc2n1	101	15	-3	126	14	37	.	.	.
CC(=O)N/C(=C\c1ccccc1)C(=O)OCC(=O)N(C)C1CCS(=O)(=O)C1 (centres undefined)	.	.	1	.	-10	-4	.	.	.
O=C(Nc1ccc2c(c1)OCO2)c1ccc(NC2CC2)c([N+](=O)[O-])c1	151*	1	-17	112	7	10	100	-7	101
COc1ccc(CN2CCC(n3nccc3NC(=O)C3CCCC3)CC2)cc1	108	20	1	144*	6	5	142	26	110
CCOc1ccc(N2CC(C(=O)NCCCN3CCOCC3)CC2=O)cc1 (centres undefined)	2.0*[inhibitor]	-21	6	3.0*[inhibitor]	3	-2	102	7	105
CCOc1cc(C(=S)N2CCOCC2)cc(Br)c1OS(=O)(=O)c1ccccc1	101	1	1	99	8	0	.	.	.
CC(C)CCNC(=O)C(=O)NCc1ccccc1	49*[inhibitor]	-20	4	53	6	3	96	-1	97
COc1cc(/C=N/NC(=O)/C(=C\c2ccc3c(c2)OCO3)NC(=O)c2ccccc2)ccc1O	142*	1	-31	103	29	10	104	5	107
Cc1ccc(C(=O)NCC(=O)NCC(c2cccs2)N2CCOCC2)cc1 (centres undefined)	.	.	9	.	40	6	.	.	.
C=CCOc1c2ccc(C(=O)NCCc3ccc(C)cc3)cc2nn1C	126*	14	11	123	5	12	68	-14	93

High-throughput results as filed in PubChem BioAssay.
